The results in this text go back to PubChem BioAssay AID743208 (The Scripps Research Institute Molecular Screening Center, 2013).

Out of some 2,100 compounds screened, about 30 (1%) were called active. Not all results are given here. Unmarked numbers belong to inactive results.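 How the source made its calls: active means inhibition above about 20% chosen separately for each screening run (limit read from the data); inactive means the rest.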

In general, inhibition refers to how much of the control response was suppressed.

Disintegrin and metalloproteinase domain-containing protein 10 (Homo sapiens), sequence (O14672 214-748 limits assumed): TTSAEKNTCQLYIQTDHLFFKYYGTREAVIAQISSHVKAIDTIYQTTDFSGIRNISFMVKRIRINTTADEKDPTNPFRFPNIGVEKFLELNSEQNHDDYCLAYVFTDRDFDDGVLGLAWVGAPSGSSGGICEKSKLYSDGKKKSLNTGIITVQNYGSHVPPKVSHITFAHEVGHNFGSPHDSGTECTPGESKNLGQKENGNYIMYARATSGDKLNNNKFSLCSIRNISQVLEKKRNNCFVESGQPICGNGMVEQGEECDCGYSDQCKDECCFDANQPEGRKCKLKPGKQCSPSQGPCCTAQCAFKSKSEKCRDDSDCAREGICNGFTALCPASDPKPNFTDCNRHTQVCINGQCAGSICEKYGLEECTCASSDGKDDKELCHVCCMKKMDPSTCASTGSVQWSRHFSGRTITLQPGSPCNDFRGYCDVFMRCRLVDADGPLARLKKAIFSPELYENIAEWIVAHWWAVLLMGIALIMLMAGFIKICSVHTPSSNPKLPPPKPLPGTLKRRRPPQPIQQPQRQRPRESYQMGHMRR

This experiment deals with Disintegrin and metalloproteinase domain-containing protein 10 (Homo sapiens) (UniProt O14672). The experiment in a line: blockers of ADAM10 peptide cleavage – biochemical, QFRET, triplicate, confirmation (AID 743208).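 Further: 0% = DMSO wells and 100% = marimastat wells.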 The conditions noted are these: EDANS fluorescence, at 6.95 µM, active compounds read high. The procedure, abridged: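 Material: ADAM10 enzyme, FRET peptide substrate | Technique: Fluorescence of cleaved EDANS peptide, excitation 359 nm, emission 460 nm | Evaluation: % inhibition relative to DMSO and marimastat wells | Repeats: Triplicate per compound | Times: 30 min preincubation and 3 h reaction at 25 °C | Benchmarks: DMSO low control, 1 µM marimastat high control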
Consider `COc1ccc(Cl)cc1NC(=O)CN(C)C(=O)CCCc1c[nH]c2ccccc12`, for which the inhibition was 3.45%. In the case of `O=C(NCCc1ccc(Cl)cc1Cl)c1cc([N+](=O)[O-])c[nH]c1=O` it was 0%. The value for `C=CC[C@H](CC(=O)N(CCO)Cc1ccccc1)C(=O)N[C@@H](COC(=O)[C@@H](CC=C)Cc1ccc(F)cc1)Cc1ccccc1` was 8.13%; that for `COc1cc(C2CC(=O)N3CN(Cc4ccccc4)CSC3=C2C#N)ccc1OCc1ccccc1` (stereo unspecified) was 5.28%.

Consider `CC(N=Cc1nc(-c2ccccc2)oc1O)c1ccccc1` (stereo unspecified), for which the inhibition is 2.54%. In the case of `C=CCC[C@@H](Cc1ccc(F)cc1)C(=O)OC[C@H](Cc1c[nH]c2ccccc12)NC(=O)[C@@H](CC=C)CC(=O)N(CCO)Cc1ccccc1` it was 10.1%; in that of `COc1ccc(Cl)cc1NC(=O)COC(=O)C(CC(C)C)N1C(=O)C2CC=CCC2C1=O` (stereo unspecified), 2.32%.

For `Cc1cccc(C2c3[nH]c4ccccc4c3CCN2C(=O)c2cc(-c3cccn3C)n[nH]2)n1` (stereo unspecified), the inhibition is 6.14%.

Turning to `N#Cc1nc(Cc2cccc3ccccc23)oc1NCc1ccc2c(c1)OCO2`, the inhibition is 6.72%. The value for `C#CCN(C[C@H]1[C@H](OC(=O)NC2CCCC2)[C@H](OC(=O)NC2CCCC2)C[C@H]2C(=O)N(c3ccccc3)C(=O)[C@@H]12)S(=O)(=O)c1ccc(C)cc1` was 2.92%; that for `Cc1ccc(NS(=O)(=O)c2ccc(C)c(NC(=O)COc3ccc4ccccc4c3)c2)c(C)c1` was 9.74%; that for `O=C(CNC(=O)c1ccc(Cl)cc1Cl)NCC(=O)Nc1ccccc1N1CCOCC1` was 0.46%. In the case of `CCOc1ccc(Br)cc1S(=O)(=O)Nc1ccc(C(=O)OC(C)C(=O)N(C)c2ccccc2)cc1` (stereo unspecified) it was 9.44%; in that of `CCC(C(=O)OCC(=O)Nc1ccccc1-c1ccccc1)c1ccccc1` (stereo unspecified), 2.14%; in that of `Cc1csc(NC(=S)Nc2cccc(Cl)c2)n1`, 7.9%. On to `CC(C)Oc1cc(F)ccc1-c1cc(C(=O)Nc2cccc(Cl)c2)[nH]n1`, for which the inhibition is 9.22%. With `c1ccc2c(CCN3CCNC[C@H]3Cc3cccc4ccccc34)cccc2c1`, the inhibition is 5.45%. Take `COc1cc(/C=N/O)cc(Br)c1OS(=O)(=O)c1ccc(C)cc1`: the inhibition was 2.32%.

On to `O=C1[C@H]2[C@@H](c3ccc(C(F)(F)F)cc3)N[C@]3(CCCN(Cc4ccc(Br)cc4)C3=O)[C@H]2C(=O)N1Cc1ccccc1`, for which the inhibition is 6.04%. For `CC(C)(C)c1ccc(C(=O)Nc2cc(Cl)c(Br)cc2C(=O)O)cc1`, the inhibition was 3.89%. In the case of `CC(C)C(=O)Nc1cccc(NC(=S)NC(=O)C(c2ccccc2)c2ccccc2)c1` it was 7.37%.
